Most compounds without a hit are left out; they make up all but 1.9% or so of the library.
DDE Tn7 FP inh – inhibitors of Tn7 peptide binding to human fibrin DD(E). 370,000 compounds, 0.13% hits. FP displacement of FITC-Tn7 peptide from fibrin DD(E); 0% = median of compound wells per plate. P02675. inhibition, % at 8.3 µM;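 active = inhibition above the mean of compounds falling within the control limits plus 3 SD of them, cut at about 14% in these data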;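 note: 0% = plate median of compound wells and 100% = 10 µM Aha-Tn7 peptide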
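Assay system: human fibrin DD(E) protein / Input: 2 µM fibrin DD(E) / Benchmarks: high control of 10 µM Aha-Tn7 peptide / Measured by: fluorescence polarization of the labelled Tn7 tracer / Medium: Tris buffer with calcium and detergent, pH 7.8 / Timing: 10 min compound pre-incubation, 3 h probe incubation at room temperature / Repeats: one replicate per compound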
Tn6 DDE FP – inhibitors of Tn6 peptide binding to human fibrin DD(E) | Fibrin DD(E) TRITC-Tn6 fluorescence polarization displacement | inhibition, % at 8.3 µM | 370,000 compounds, 0.21% hits;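 active = inhibition above a per-campaign cutoff: mean of compounds within control limits plus 3 SD, cut at about 15% in these data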;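 note: 0% = median of all compound wells on the plate and 100% = blocking peptide control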
LEDGF integ inh – blocks HIV-1 LEDGF/p75-dependent DNA integration | TR-FRET IN-LEDGF/p75 DNA integration, Eu/Cy5 | inhibition, % at 3.7 µM | 370,000 compounds, 0.64% hits | AID 743269;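 active = inhibition above the screen-wide mean plus 3 SD, cut at about 13% in these data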;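 note: signal is the Cy5 over europium emission ratio at 671 and 618 nm; 0% = plate median of compound wells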
MBD2 inh – MBD2-methylated oligo binding inhibition; TR-FRET, MBD2 binding to methylated oligonucleotide; 370,000 compounds, 0.31% hits; Q9UBB5; inhibition, % at 4.4 µM; AID 686964; in the data active = inhibition above about 13%
Target sequence (Q9UBB5 whole entry, looked up): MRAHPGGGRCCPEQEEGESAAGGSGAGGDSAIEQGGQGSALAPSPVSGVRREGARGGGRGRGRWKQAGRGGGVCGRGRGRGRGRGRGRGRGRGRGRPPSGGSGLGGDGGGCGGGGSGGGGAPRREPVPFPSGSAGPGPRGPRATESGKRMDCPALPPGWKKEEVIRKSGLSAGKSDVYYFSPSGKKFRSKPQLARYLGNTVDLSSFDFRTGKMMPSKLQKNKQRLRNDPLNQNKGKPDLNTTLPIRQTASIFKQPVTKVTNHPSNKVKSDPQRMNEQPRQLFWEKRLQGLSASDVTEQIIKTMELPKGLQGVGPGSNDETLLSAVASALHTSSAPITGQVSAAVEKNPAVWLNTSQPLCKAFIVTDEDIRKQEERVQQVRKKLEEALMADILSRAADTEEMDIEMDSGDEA
TDP2 absorb – blocks human TDP2 phosphodiesterase activity; 370,000 compounds, 0.34% hits; recombinant TDP2, T5PNP hydrolysis, p-nitrophenol absorbance 415 nm; inhibition, % at 12.8 µM; O95551;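 active = inhibition above the mean of all tested compounds plus 3 SD, set per campaign, cut at about 25% in these data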;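 note: 0% = DMSO with enzyme and 100% = buffer with substrate but no TDP2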
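Test system: Human TDP2 enzyme | Reagent: 5 mM T5PNP | Compound dosing: 12.8 µM single point, 1% DMSO | Incubation: Enzyme reaction with compound for 2 h at 37 °C | Technique: p-Nitrophenol epi absorbance | Read-out: % inhibition relative to enzyme-containing and enzyme-free wells | Benchmarks: High control without enzyme, low control DMSO plus TDP2 | Replicates: Singlicate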
UHRF1 MBD2 ctr – blocks human UHRF1 binding to methylated DNA; Q96T88; UHRF1 binding to methylated oligo, TR-FRET; inhibition, % at 4.4 µM; 370,000 compounds, 0.75% hits; in the data active = inhibition above about 21%;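 note: UHRF1 SRA domain binding a hemimethylated CpG hairpin DNA probe; 0% = median of test compound wells and 100% = reference inhibitor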
IN multimer up – activates HIV-1 integrase multimerization in LEDGF counter-screen | shares compounds with LEDGF integ inh | TR-FRET HIV-1 integrase multimerization, biochemical | activation, % at 7.7 µM | 2,000 compounds, 17% hits; in the data active = activation above about 8.9%
TRFRET interf – counter-screen for LEDGF/p75 integration inhibitors: TR-FRET optical interference; inhibition, % at 7.7 µM; TR-FRET optical interference counterscreen, HIV-1 IN multimerization; shares compounds with LEDGF integ inh; AID 1053135; 2,000 tested, under 10 active;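 active = inhibition above the mean over all tested compounds plus 3 SD, which no compound reached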;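 note: 0% = integrase with antibodies and DMSO and 100% = antibodies without integrase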
IN-LEDGF confirm – confirmation of HIV-1 LEDGF/p75-dependent integration inhibitors. shares compounds with LEDGF integ inh. TR-FRET LEDGF/p75-dependent HIV-1 integration, biochemical. inhibition, % at 3.7 µM. 2,000 compounds, 36% hits. AID 1053136; in the data active = inhibition above about 14%
The depositor's hits bear a star; · = not tested or not shown.

SMILES | DDE Tn7 FP inh | Tn6 DDE FP | LEDGF integ inh | MBD2 inh | TDP2 absorb | UHRF1 MBD2 ctr | IN multimer up | TRFRET interf | IN-LEDGF confirm
COc1cccc(NC(=O)N2CCC(C(=O)Nc3ccc(C)cc3C)CC2)c1 | 4 | -1 | 38* | 4 | -2 | -1 | 1 | -7 | -4
COC(=O)C1CN(Cc2ccc(F)cc2)CCS(=O)(=O)N1Cc1ccccc1 (centres undefined) | -5 | 0 | 7 | 0 | -11 | 2 | · | · | ·
Cn1nnc(NC(=O)c2ccc([N+](=O)[O-])cc2Cl)n1 | 4 | 2 | 51* | 2 | 10 | 0 | 1 | -3 | -6
O=C1/C(=C/c2ccco2)SC(=S)N1CC1CCCO1 (centres undefined) | 6 | 2 | 16* | 8 | 5 | 29* | 4 | -22 | 15*
COCCN(CCOC)Cc1c(O)ccc2c1O/C(=C\c1ccc(C)o1)C2=O | -2 | -1 | 40* | -1 | -10 | 14 | 13* | -45 | 14*
CCOc1ccc(Cc2c(C)[nH]c3ccc(C(=O)O)cc3c2=S)cc1 | -5 | 2 | 14* | 2 | -1 | 3 | 1 | -5 | 3
COC(=O)C1=C(C)N(Cc2ccccc2C(F)(F)F)C(=NCc2ccccc2C(F)(F)F)NC1c1ccc(F)cc1 (centres undefined) | 0 | 3 | 1 | 0 | -9 | -1 | · | · | ·
CC1NC(=O)NC1CCCCCC(=O)Nc1ccc(F)cc1 (centres undefined) | 1 | 0 | 84* | 4 | 5 | -4 | -2 | 12 | 93*
Cc1ccc(Nc2c([N+](=O)[O-])c(=O)oc3ccccc23)cc1C | -5 | -13 | 14* | 7 | 0 | 5 | 3 | -9 | 12
CC(=O)c1ccc(-c2cc(C(C)=O)c3n(c2=O)CCC3)cc1 | 4 | -9 | 3 | -5 | 5 | -1 | · | · | ·
COc1cc(NC(=O)c2cc(Cl)ccc2Cl)ccc1-c1cc2ccccc2oc1=O | -10 | -4 | 35* | -4 | 1 | -4 | 1 | -6 | -3
Cc1cc(-c2csc(NC(=O)c3ccc(=O)[nH]c3)n2)c(C)n1Cc1ccco1 | 2 | -10 | 63* | 10 | -3 | 9 | 11* | -58 | 43*
Cc1cc(/C=N/O)c(C)n1-c1ccc(Br)cc1 | -4 | -1 | 18* | 1 | 2 | -2 | 0 | 2 | -5
CC(C)[C@H](NC(=O)[C@@H](N)Cc1ccccc1)C(=O)N1CCC2CCN(Cc3ccccc3)CC21 (some centres undefined) | 7 | 7 | 6 | 2 | 9 | 1 | · | · | ·
CC1=C(SCc2ccccc2)C(=O)c2ccccc2C1=O | -6 | 2 | 24* | -17 | 51* | 3 | 5 | -18 | 44*
Cc1ccccc1C(=O)NC1CCCCN(C)C1=O (centres undefined) | 7 | 7 | -2 | 1 | 7 | 2 | · | · | ·
Nc1ccc(N2CCN(CCCCN3C(=O)C4CCCN4C3=O)CC2)cc1 (centres undefined) | 1 | 50* | 22* | 7 | 15 | 10 | -2 | 12 | -4
COc1ccc(C(=O)N(c2ccc(OC)cc2)S(=O)(=O)c2cccs2)cc1 | 2 | 2 | 24* | -8 | 0 | 1 | 0 | -2 | -2
CC1=NN(c2ccccc2)C(=O)/C1=C/c1cccc(C)c1 | 4 | 4 | 16* | 7 | 79* | 16 | 1 | -4 | 2
O=C(O)CCCN1C(=O)/C(=C\c2ccco2)SC1=S | -4 | 0 | 35* | 6 | 0 | 52* | 7 | -26 | 40*
C[C@H]1/C=C/CC(=O)N[C@@H](c2ccccc2)[C@@H](C)/C=C/CC(=O)N[C@H]1c1ccccc1 | -10 | 1 | 2 | -3 | -7 | 1 | · | · | ·
CCS(=O)(=O)N(C)C[C@@H]1OCc2ccccc2-c2c(n(C)c3ccccc23)C(=O)N([C@H](C)CO)C[C@@H]1C | 10 | -2 | -5 | 3 | -1 | 0 | · | · | ·
CN1C2=N[C@H](c3ccccc3)CC(=O)N2/C(=C\c2ccccc2)C1Cc1ccccc1 (some centres undefined) | 5 | -5 | 0 | 2 | 3 | -4 | · | · | ·
CC1Cc2ccccc2N1C(=O)c1ccc(F)c(S(=O)(=O)N2CCOCC2)c1 (centres undefined) | -1 | 2 | 26* | -2 | -3 | 0 | 2 | -6 | 4
COC/C=C/C1=CC2=CC(=O)C(C)(OC(=O)c3cnc4ccccc4n3)C(=O)C2=CN1C1CC1 (centres undefined) | 1 | -1 | 6 | 1 | 14 | -2 | · | · | ·
SMILES | DDE Tn7 FP inh | Tn6 DDE FP | LEDGF integ inh | MBD2 inh | TDP2 absorb | UHRF1 MBD2 ctr | IN multimer up | TRFRET interf | IN-LEDGF confirm
Oc1ccc(-c2csc(Nc3cccc4ccccc34)n2)cc1O | 3 | -1 | 24* | 0 | -7 | -1 | 17* | -83 | 68*
CCOc1ccc(NC(=S)N2c3ccccc3CC2C)cc1 (centres undefined) | 4 | -2 | -3 | -1 | -2 | 5 | · | · | ·
O=[N+]([O-])c1ccc(OC[C@@H](O)CN2CCC(C(O)(c3ccccc3)c3ccccc3)CC2)c(Cl)c1 | -2 | 3 | 12 | 1 | -9 | 2 | · | · | ·
COc1cccc(=O)c2c(C)n(CC(=O)c3ccccc3)c(C)c12 | 4 | -3 | 51* | 11 | -1 | 18 | 4 | -15 | 7
C[C@H](CO)N1C[C@H](C)[C@H](CN(C)C(=O)Nc2cccc(F)c2)Oc2cc(Br)ccc2S1(=O)=O | 4 | 7 | -1 | 3 | 4 | 0 | · | · | ·
C#CCNC(=O)C[C@H]1C[C@@]2(C(=O)OCC)CCCC3=C2N(CCC3)C1=O | -2 | -1 | -6 | 2 | 4 | 0 | · | · | ·
C[C@H]1CN([C@@H](C)CO)C(=O)CCCn2nncc2CO[C@@H]1CN(C)Cc1ccc2cccnc2c1 | 6 | 1 | 4 | -5 | 4 | -1 | · | · | ·
COc1ccc(C(=O)OCC(=O)NC2CCCCCCC2)cc1OC | -4 | 0 | 27* | 1 | 0 | 2 | 1 | -5 | 2
O=C(c1ccccc1)c1nn(-c2ccc(Cl)cc2)c(=O)cc1C(F)(F)F | -3 | 1 | 23* | -4 | 3 | -3 | 0 | -1 | 19*
COC(=O)C1=C(C)N(Cc2cccc(C(F)(F)F)c2)C(=NCc2ccc3c(c2)OCO3)NC1CCc1ccccc1 (centres undefined) | 1 | 0 | -1 | -3 | -8 | 3 | · | · | ·
CCOC(=O)CCCCC(=O)c1[nH]c(=O)[nH]c1CSc1nnc2c3ccccc3n(C(C)C)c2n1 | -2 | 6 | 28* | -6 | 4 | 2 | 0 | -2 | 11
O=C(CCN1CCOCC1)N1c2ccccc2Sc2ccc(Cl)cc21 | -6 | -2 | 17* | 4 | 1 | 1 | -2 | 9 | 3

Bioassay records from PubChem BioAssay.
